Experiments:
Type in all cases: cell-based
[1] = system: MCF-7 cells; experiment: MTT assay, anti-proliferative activity on MCF-7 cells; conditions: Homo sapiens, MCF7, 48 h, read-out: IC50, growth/viability of MCF-7 cells
[2] = biological target: human DNA topoisomerase II-β (TOPII-β) (Homo sapiens, UniProt Q02880); experiment: Topoisomerase II activity in MCF-7 cells; conditions: ELISA kit
In short: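 Sandwich ELISA for human TOPII-β, run per the kit protocol. Standards and samples were incubated 2 h at 37 °C, then biotin-antibody 1 h at 37 °C, three washes, HRP-avidin 1 h at 37 °C and five washes. TMB substrate was added for 15–30 min at 37 °C in the dark, then stop solution. OD450 was read within 5 min, in triplicate.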

[3] = system: MCF-7 cells; experiment: Cell cycle analysis by flow cytometry; conditions: MCF-7, 3b at IC50 (1.85 μM), 48 h
In short: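 MCF-7 cells were seeded, held 12 h at 37 °C, then treated for 48 h. Cells were collected and fixed in 75% ethanol at 20 °C for 18 h. They were rinsed in PBS, centrifuged, and exposed to RNase plus propidium iodide. DNA content was read by FACS Calibur flow cytometry to give cell-cycle phase distribution.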

[4] = system: MCF-7 cells; experiment: Annexin V-FITC/PI assay of apoptosis and necrosis; conditions: MCF-7, 3b at IC50 (1.85 μM), 48 h
In short: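 MCF-7 cells were treated for 48 h, then harvested and washed twice in PBS by centrifugation (180 g, 10 min, 4 °C). Cells were resuspended in binding buffer with Annexin V-FITC for 10 min at ambient temperature, then diluted with more binding buffer. PI was added immediately before FACS Calibur flow cytometry to separate apoptotic from necrotic cells.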

[5] = MTT assay, cytotoxicity on normal breast cells MCF-10A; conditions: human, MCF-10A cells (normal breast cells)

human DNA topoisomerase II-β (TOPII-β), sequence (Q02880 whole entry): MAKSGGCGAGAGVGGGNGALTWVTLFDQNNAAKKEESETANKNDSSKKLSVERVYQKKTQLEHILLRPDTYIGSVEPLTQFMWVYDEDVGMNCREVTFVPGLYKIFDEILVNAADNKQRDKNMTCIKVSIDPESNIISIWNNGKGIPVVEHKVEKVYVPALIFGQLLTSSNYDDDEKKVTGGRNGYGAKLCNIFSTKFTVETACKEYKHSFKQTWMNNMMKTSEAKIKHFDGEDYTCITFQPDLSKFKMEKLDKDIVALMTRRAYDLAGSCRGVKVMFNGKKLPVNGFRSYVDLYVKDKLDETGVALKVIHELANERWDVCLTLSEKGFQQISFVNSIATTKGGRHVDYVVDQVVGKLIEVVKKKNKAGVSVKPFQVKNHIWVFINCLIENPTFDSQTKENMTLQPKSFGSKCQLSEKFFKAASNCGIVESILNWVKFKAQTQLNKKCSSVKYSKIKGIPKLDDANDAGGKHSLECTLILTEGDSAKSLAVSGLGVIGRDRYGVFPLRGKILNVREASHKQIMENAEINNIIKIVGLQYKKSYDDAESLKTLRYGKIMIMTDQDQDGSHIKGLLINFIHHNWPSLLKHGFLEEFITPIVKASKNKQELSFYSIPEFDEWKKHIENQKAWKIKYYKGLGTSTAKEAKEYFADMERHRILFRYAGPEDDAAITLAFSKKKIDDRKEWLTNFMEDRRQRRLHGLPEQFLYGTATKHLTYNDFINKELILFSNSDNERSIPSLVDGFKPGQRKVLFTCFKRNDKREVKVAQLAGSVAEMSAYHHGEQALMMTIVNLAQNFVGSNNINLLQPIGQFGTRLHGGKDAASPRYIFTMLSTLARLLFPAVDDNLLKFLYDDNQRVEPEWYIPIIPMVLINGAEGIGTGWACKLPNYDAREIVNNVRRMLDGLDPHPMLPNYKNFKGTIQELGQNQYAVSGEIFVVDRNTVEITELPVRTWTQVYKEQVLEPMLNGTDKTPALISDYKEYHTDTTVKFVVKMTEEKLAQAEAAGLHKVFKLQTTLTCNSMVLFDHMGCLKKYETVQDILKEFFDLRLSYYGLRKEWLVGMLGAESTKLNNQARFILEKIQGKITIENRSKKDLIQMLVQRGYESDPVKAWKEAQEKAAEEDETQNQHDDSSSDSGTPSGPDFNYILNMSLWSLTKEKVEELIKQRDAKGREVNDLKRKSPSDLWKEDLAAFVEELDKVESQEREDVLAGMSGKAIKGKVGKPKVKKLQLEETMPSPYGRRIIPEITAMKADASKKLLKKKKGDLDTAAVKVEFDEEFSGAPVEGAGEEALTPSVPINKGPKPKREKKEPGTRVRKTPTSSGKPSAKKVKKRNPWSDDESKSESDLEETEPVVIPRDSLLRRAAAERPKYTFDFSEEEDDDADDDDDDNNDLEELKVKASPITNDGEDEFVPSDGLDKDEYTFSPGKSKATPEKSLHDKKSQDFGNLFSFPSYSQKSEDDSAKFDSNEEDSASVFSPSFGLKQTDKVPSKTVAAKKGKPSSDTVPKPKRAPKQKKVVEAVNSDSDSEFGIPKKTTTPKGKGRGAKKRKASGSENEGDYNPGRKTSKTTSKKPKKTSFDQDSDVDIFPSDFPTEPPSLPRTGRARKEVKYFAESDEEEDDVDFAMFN

COc1cccc2cc(C3=Nc4ccccc4NC3)c(=O)oc12 [compound 3b, 2-(8-Methoxy-coumarin-3yl)-3,4-dihydroquinoxaline]
IC50 [1]: 1.85 ± 0.11 µM
reduction of topo II enzyme in comparison to untreated control cells [2]: 6.5 fold
percentage of cells in the pre-G1 phase ([3]; untreated control 2.02%): 42.39%
percentage of cells in the G2/M phase (%DIP G2/M) ([3]; untreated control 11.65%): 6.52%
proportion of cells in the S phase (%DIP S) ([3]; untreated control 32.89%): 47.12%
percentage of cells in the G0/G1 phase (%DIP G1) ([3]; untreated control 55.46%): 46.36%
increase in early apoptosis vs untreated control [4]: 51.7 fold
increase in programmed cell death vs untreated cells [4]: 21 fold
proportion of cells in late-stage apoptosis ([4]; control 0.29%): 12.42%
proportion of cells in early apoptosis ([4]; control 0.51%): 26.39%
proportion of cells suffering necrosis ([4]; untreated 1.2%): 3.58%
total programmed cell death ([4]; untreated cells 2.02%): 42.39%
IC50 at 48 h [5]: 33.7 ± 2.04 µM

COc1cccc2cc(-c3cnc4ccccc4n3)c(=O)oc12 [compound 4b, 2-(8-Methoxycoumarin-3-yl)-quinoxaline]
IC50 [1]: 4.08 µM

COc1ccc(Br)c2cc(-c3cnc4ccccc4n3)c(=O)oc12 [compound 5, 2-(5-bromo-8-methoxy-coumarin-3-yl)-quinoxaline]
IC50 [1]: 55 µM

Oc1c(N=Nc2ccccc2)cc(Br)cc1C1=CNc2ccccc2N1 [compound 7, 2-(5-bromo-3-phenylazo-2-hydroxyphenyl)-1,4-dihydro quinoxaline]
IC50 [1]: 8.6 µM
